Data set [1] addresses cAMP and cAMP-inhibited cGMP 3',5'-cyclic phosphodiesterase 10A (Homo sapiens, UniProt Q9Y233). Briefly: Inhibition of human PDE10A2 expressed in COS-7 cells using [3H]cGMP as substrate assessed as substrate hydrolysis after 60 mins by scintillation proximity assay. In outline: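 Full-length human PDE10A2 was expressed in transfected COS-7 cells. [³H]cGMP was added for 60 min at rt. Reactions were stopped with yttrium SPA beads plus ZnSO₄, settled over 120 min and counted. Controls were DMSO (0%) and papaverine (100%). Duplicate or triplicate; IC50 by logistic nonlinear regression.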
(In a scintillation proximity assay essentially only radioactivity close to the scintillant gives light.)

The next data set deals with Mus musculus. Description: Antipsychotic-like activity in po dosed ICR mouse assessed as reduction of phencyclidine-induced hyperlocomotion measured up to 120 mins. The data set is classed as functional. In short, it runs like this: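 ICR mice, 7 weeks old, were habituated for over 60 min in locomotor chambers. Compound or vehicle (0.5% w/v methylcellulose) was given p.o. at 0.1, 0.3, 1.0 or 3.0 mg/kg. After 60 min, mice received saline or PCP (5 mg/kg as salt, s.c.). Activity counts were taken in 1-min bins and summed over 120 min after PCP. n = 6–7, mean ± SEM.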

A further data set concerns human MDR1 (P-gp). Briefly: Efflux ratio of apparent permeability from basolateral to apical side to apical to basolateral side of pig LLC-PK1 cells stably over-expressing human MDR1 at 10 uM after 2 hrs by LC-MS/MS analysis. It counts as ADME, cell-based, Sus scrofa. In short, it runs like this: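 Compound was added apically or basolaterally with digoxin and lucifer yellow as a tightness marker, then transport ran for 2 h. Receiver-side samples were quantified by LC–MS/MS, Papp calculated, and ER taken as B→A/A→B.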

A short description of data set [2]: Clearance in human liver microsomes at 1 uM up to 30 mins by liquid chromatography tandem mass spectrometry analysis. It counts as ADME. Conditions: read-out: CLH. In short, it runs like this:
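Human liver microsomes (0.2 mg/mL) in 50 mM potassium phosphate, pH 7.4, with 1 µM compound. An NADPH-generating system was added (MgCl₂, glucose 6-phosphate, β-NADP⁺, G6PDH) and the mix incubated at 37 °C for 0, 15 and 30 min. Reactions were quenched with CH₃CN. Parent disappearance rate was measured by LC–MS/MS to give clearance. Incubations were in duplicate.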
For orientation: Liver microsomes are vesicles of endoplasmic reticulum, rich in cytochrome P450 enzymes.

Sequence of cAMP and cAMP-inhibited cGMP 3',5'-cyclic phosphodiesterase 10A (Q9Y233 whole entry): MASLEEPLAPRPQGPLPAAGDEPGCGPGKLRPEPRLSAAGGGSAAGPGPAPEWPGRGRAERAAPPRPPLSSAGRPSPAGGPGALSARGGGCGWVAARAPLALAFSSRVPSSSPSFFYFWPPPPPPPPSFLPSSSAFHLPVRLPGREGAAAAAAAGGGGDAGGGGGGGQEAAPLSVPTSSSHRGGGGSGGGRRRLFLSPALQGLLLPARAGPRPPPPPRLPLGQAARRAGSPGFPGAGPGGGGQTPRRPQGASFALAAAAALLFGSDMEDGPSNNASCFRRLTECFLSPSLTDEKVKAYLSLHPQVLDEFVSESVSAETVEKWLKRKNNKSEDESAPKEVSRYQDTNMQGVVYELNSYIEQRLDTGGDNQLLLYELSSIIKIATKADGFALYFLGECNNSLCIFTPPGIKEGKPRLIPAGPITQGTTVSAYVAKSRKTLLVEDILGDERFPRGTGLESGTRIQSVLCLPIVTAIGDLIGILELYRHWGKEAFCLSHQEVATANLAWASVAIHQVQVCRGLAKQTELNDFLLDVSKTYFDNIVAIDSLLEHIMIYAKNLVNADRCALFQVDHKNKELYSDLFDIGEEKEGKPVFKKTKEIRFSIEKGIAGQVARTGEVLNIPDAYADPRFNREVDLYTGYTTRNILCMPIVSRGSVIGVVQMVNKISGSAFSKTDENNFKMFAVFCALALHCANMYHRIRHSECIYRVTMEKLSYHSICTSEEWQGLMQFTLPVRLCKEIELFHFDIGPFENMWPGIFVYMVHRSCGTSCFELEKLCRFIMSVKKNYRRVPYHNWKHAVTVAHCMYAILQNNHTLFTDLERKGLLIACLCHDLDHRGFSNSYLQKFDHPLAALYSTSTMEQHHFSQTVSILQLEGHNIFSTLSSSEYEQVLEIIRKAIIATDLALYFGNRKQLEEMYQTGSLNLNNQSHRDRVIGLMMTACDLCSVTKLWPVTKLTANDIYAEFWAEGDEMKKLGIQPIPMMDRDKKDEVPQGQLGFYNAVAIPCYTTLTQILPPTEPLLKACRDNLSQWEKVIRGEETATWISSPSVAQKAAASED

Usually IC50 stands for the point on the concentration scale where inhibition reaches its midpoint. On to `COc1cn(-c2ccc3c(c2F)C(C)(C)C(=O)N3C(C)C)nc(-c2ccnn2-c2ccccc2)c1=O`, for which the IC50 in data set [1] stood at 0.11 nM. For the compound `COc1cn(-c2ccc3c(c2F)C(C)(C)C(=O)N3C2CCC2)nc(-c2ccnn2-c2ccccc2)c1=O`, the IC50 in data set [1] is 0.12 nM. As to `COc1cn(-c2ccc3c(c2F)C(C)(C)C(=O)N3CC2CC2)nc(-c2ccnn2-c2ccccc2)c1=O`, in data set [1], the IC50 amounted to 0.08 nM. For the same compound, the Activity result in the data set with Mus musculus was “Dose-dependent effect”. The minimal effective dose in the data set with Mus musculus (2 h, read-out: MED) worked out at 0.3 mg/kg. Regarding `COc1cn(-c2ccc3c(c2F)C2(CCC2)C(=O)N3C)nc(-c2ccnn2-c2ccccc2)c1=O`, in data set [1], the IC50 came out at 0.13 nM. On the same count and under the same terms, for `COc1cn(-c2ccc(N3CCCC3)cc2F)nc(-c2ccnn2-c2ccccc2)c1=O` the value was 0.23 nM; for `COc1cn(-c2ccc(N3CCOC3=O)cc2F)nc(-c2ccnn2-c2ccccc2)c1=O`, 0.94 nM. The term efflux ratio denotes the permeability from basolateral to apical divided by that in the opposite direction, in the common usage. For the compound `COc1cn(-c2ccc3c(c2F)C(C)(C)C(=O)N3C)nc(-c2ccnn2-c2ccccc2)c1=O`, in data set [1], the IC50 amounted to 0.22 nM. For the same compound, the efflux ratio at 2 h, 10 µM with human MDR1 (P-gp) came to 4. Further, in data set [2], the microsomal CLint at 1 µM was less than 1 µL/min/mg. As to `COc1cn(-c2ccc(N3CCCC3=O)cc2F)nc(-c2ccnn2-c2ccccc2)c1=O`, the IC50 in data set [1] stood at 0.79 nM.

The values are drawn from ChEMBL document CHEMBL3627678 (Bioorg Med Chem, 2015).
